RORA act = RORA (human) activation; CHO-K1 Gal4-RORA LBD luciferase reporter, luminescence; percent increase over mock-subtracted basal signal; activation, % at 10 µM; actives 1.5% (n = 65,000);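 active = activation above the mean of all tested compounds plus 3 SD, cut at about 49% in these data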;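 note: 0% = DMSO-treated RORA cells and 100% = added signal equal to DMSO minus mock-transfected cells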
D1 mod = allosterically modulates the human D1 dopamine receptor; P21728; HEK293 D1, CRE-luciferase, dopamine EC30 potentiation; actives deviate in either direction; B-score at 10 µM; actives 5.9% (n = 58,000); AID 641;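 active = luminescence count or its row- and column-corrected plate score outside the 99.7% band of the plate's sample wells, on either side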
Target sequence (P21728 whole entry, looked up): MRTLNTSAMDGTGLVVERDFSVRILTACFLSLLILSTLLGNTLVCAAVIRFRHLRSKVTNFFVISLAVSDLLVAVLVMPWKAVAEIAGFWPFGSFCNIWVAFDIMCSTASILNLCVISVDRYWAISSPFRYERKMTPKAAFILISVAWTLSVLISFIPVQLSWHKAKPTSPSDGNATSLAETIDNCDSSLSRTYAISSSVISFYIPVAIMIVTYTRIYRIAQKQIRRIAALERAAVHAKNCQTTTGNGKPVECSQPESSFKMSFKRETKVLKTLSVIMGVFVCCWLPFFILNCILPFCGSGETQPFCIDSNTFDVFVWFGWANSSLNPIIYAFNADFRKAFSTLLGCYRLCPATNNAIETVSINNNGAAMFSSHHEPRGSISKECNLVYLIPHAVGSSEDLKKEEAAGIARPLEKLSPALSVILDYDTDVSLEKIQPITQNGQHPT
M1 antag = blocks the rat M1 muscarinic receptor response to acetylcholine | actives 3.4% (n = 64,000) | AID 628 | B-score at 10 µM | CHO-M1 cells, Fluo-4 calcium, ACh EC80 antagonist mode; hits give low values;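 active = calcium fluorescence response, raw or row-and-column corrected B-score, differing from the plate sample mean either way at a set confidence level, mostly lower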
M1 agonist = M1 muscarinic receptor agonism. B-score at 10 µM. actives 3% (n = 64,000). AID 626. CHO-M1 cells, Fluo-4 calcium fluorescence, agonist mode; hits give high values;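 active = fluorescence rise, raw or as B-score row- and column-corrected plate score, outside the 99.7% band of its plate's samples, either direction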
mHtt clearance = mutant huntingtin protein clearance. inhibition, % at 1.5 µM. HeLa Exon1htt(103Q)mCFP, aggregate imaging; zero = plate's median compound well. actives 0.42% (n = 47,000). AID 853;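 active = inhibition of aggregate fluorescence above about 70%, also judged a hit by eye on the cell image, limit read from the data, passing the limit was not always enough; inconclusive = no rule stated for this call; inactive = not judged a hit on image review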;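 note: cells exposed to compound for three days before fixation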
SF1 activator = activators of human nuclear receptor SF-1; AID 522; Q13285; actives 1.9% (n = 65,000); activation, % at 10 µM; CHO-K1 Gal4-SF-1 LBD luciferase reporter; % increase over DMSO SF-1-specific signal;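 active = activation above the mean activation of all tested compounds plus 3 SD, cut at about 50% in these data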
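Assay system: CHO-K1 cells co-transfected with Gal4 DBD–human SF-1 LBD, 5xGal4 luciferase reporter; doses: 10 µM only; incubation: 20 h compound exposure at 37 °C after 1 h cell settling; signal: luciferase light emission; evaluation: percent activation versus DMSO; repeats: one test per compound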
M1 agonist conf = rat M1 muscarinic agonism, confirmation; AID 1488; CHO-M1 cells, Fluo-4 calcium fluorescence, agonist mode; actives lie on both sides; actives 19% (n = 1,700); fluorescence change (max-min) at 10 µM; shares compounds with M1 agonist;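 active = fluorescence change differs from the solvent-only DMSO control mean at a set confidence level in both duplicate runs; inconclusive = differs from solvent-only control mean in just one of two runs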;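 note: an EC20 dose of acetylcholine follows compound addition during the same imaging run; raw fluorescence intensity difference in instrument units with no normalization to controls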
M4 agonist ctr = rat M4 muscarinic agonism, M1 counter-screen | CHO M4/Gqi5 cells, Fluo-4 calcium fluorescence, agonist mode; actives lie on both sides | fluorescence change (max-min) at 10 µM | shares compounds with M1 agonist | actives 9% (n = 1,700);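 active = fluorescence change differing from the plate's solvent-only control wells at 99.7% confidence in both duplicates, whether higher or lower; inconclusive = differs from solvent controls in only one of two duplicates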
Numbers without * were called inactive; ? = inconclusive; / = no result shown. Shown are actives, neighbours in structure and some others; about 11% of the full set was active somewhere.

SMILES	RORA act	D1 mod	M1 antag	M1 agonist	mHtt clearance	SF1 activator	M1 agonist conf	M4 agonist ctr
O=C(COc1ccccc1)Nc1ccccc1C(=O)NCc1ccco1	9	0.59	-0.43	6.7*	/	1	?	-42
Cc1cc(NC(=O)c2cnn3c(C(F)F)cc(-c4ccccc4)nc23)no1	-15	1.9	0.04	-0.55	-140	7	/	/
CC(=O)N1CCN(c2nc3cc4c(cc3nc2NS(=O)(=O)c2ccccc2)OCCO4)CC1	-6	0.9	0.11	0.16	/	3	/	/
COc1ccc(CCn2c(-c3ccco3)nc3nc4ccccc4nc32)cc1	12	0.75	-0.0081	3.5*	?	29	-7.1	-12
CCCCn1nc(NC(=O)c2cccs2)c2cc3cc(OC)ccc3nc21	18	-1.2	0.39	6.4*	55	16	-24	-25
CCOc1ccccc1N=c1oc2cc(O)ccc2cc1C(=O)NCC1CCCO1 (centres undefined)	/	/	/	/	-18	/	/	/
COc1ccccc1N1CCN(C(=O)CSc2ncccc2-c2nc3ccccc3[nH]2)CC1	-8	-0.82	-0.56	13*	/	-7	?	-62
CCOc1ccccc1N1CCN(c2nc3ccccc3nc2C(C#N)C(=O)OC)CC1 (centres undefined)	6	-4.3*	-1.1	7.7*	/	13	?	-28
Cc1[nH]c2ccccc2c1C(=O)CN1CCCCC1CCO (centres undefined)	10	0.69	-0.029	-0.2	/	-8	/	/
CCc1nc(NCc2ccccn2)c2oc3ccccc3c2n1	-20	/	-2.3	4.2*	/	-14	-24*	?
CCc1nnc(NC(=O)CCC(=O)N2CCN(CCOc3ccc(C)cc3)CC2)s1	-8	/	-0.41	5.1*	/	-7	-3.6	-26
Cc1cccc(-n2nnnc2SCc2csc(-c3ccccc3)n2)c1	8	2.1	0.31	-0.043	65	4	/	/
Clc1ccc(-c2cn3cccnc3n2)cc1	/	/	/	/	-43	/	/	/
COc1ccc(N(CC(=O)NCc2cccnc2)S(=O)(=O)c2c(C)nn(C)c2C)cc1	14	0.25	1.2	-0.96	-192	-6	/	/
N#Cc1ccccc1CSc1nc(N2CCCCC2)nc(N2CCCCC2)n1	-23	0.087	1.6	7.4*	?	-5	-19	-24
CCC(=O)Nc1cnc(NC(=O)c2cccc(F)c2)cc1C	36	-1.8	1.2	-1.1	/	32	/	/
O=C(Nc1cccc(-c2nc3ncccc3o2)c1)c1cc2ccccc2o1	4	-0.95	-0.098	6*	/	1	-18	?
Cc1[nH]n(-c2ccc([N+](=O)[O-])cc2)c(=O)c1C=NCCN1CCN(C(=O)c2ccccc2)CC1	/	/	/	/	-4	/	/	/
Cn1nnc2c(NCc3ccco3)nccc21	3	0.086	0.32	0.016	/	4	/	/
CCCn1c(=S)[nH]c2cc(C(=O)N3CCCC(C(=O)OCC)C3)ccc2c1=O (centres undefined)	1	-1.6	-1.8	3.3*	9	10	-16	?
Cc1ccc(OCC(=O)Nc2cccc(O)c2)cc1C	2	-1.4	0.0073	-1.2	-17	11	/	/
Cc1cc(Nc2ccc(Br)c(C)c2)n2nc(C)nc2n1	-19	/	-0.0012	4.7*	/	5	?	-39
